Bioassay records as filed in PubChem.
Shown are actives, neighbours in structure and some others; about 4% of the full set was active somewhere.
TAAR1 antagonist: antagonists of human TAAR1; inhibition, % at 3 µM; CHO RD-HGA16 TAAR1, Fluo-8 calcium fluorescence, antagonist; Q96RJ0; AID 624466; 1.5% of 360,000 active;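 active = inhibition above a per-plate cutoff, the mean inhibition of test compounds on that plate plus 3 SD, cut at about 49% in these data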
Target sequence (Q96RJ0 whole entry, looked up): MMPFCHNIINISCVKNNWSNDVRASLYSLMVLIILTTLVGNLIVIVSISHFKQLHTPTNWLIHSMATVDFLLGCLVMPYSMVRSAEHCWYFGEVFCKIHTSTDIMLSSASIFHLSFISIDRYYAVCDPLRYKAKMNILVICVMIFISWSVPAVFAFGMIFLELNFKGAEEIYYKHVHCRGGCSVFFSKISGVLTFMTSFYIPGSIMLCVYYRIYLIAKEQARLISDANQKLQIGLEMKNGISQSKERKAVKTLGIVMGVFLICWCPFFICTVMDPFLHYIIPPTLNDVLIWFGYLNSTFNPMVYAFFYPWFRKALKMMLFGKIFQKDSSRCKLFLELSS
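Test system: CHO RD-HGA16 cells bearing hTAAR1 | Reagent: β-PEA, EC80 | Compound dosing: 3 µM, single point | Schedule: Dye loading 75 min at 37 °C, then 30 min room temperature | Signal: Calcium fluorescence with Fluo-8 | Evaluation: Percent inhibition of PEA-evoked calcium signal, max/basal emission ratio | Control set: DMSO-only wells and EC80 β-PEA-stimulated wells | Repeats: Singlicate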
TAAR1 agonist: agonists of human TAAR1; Q96RJ0; CHO RD-HGA16 TAAR1, Fluo-8 calcium fluorescence; vehicle wells 0%, saturating PEA agonist 100%; activation, % at 3 µM; 0.99% of 360,000 active; AID 624467;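 active = activation above the mean activation of all test compounds in the run plus 3 SD, cut at about 38% in these data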
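System: CHO-derived RD-HGA16 cells with stable Gα16 and human TAAR1. Times: 17-24 h plating, Fluo-8 75 min 37 °C, 30 min RT. Measured by: calcium-sensitive Fluo-8 signal, excitation 470-495, emission 515-575 nm. Read-out basis: % activation relative to PEA EC100 response. Control set: DMSO and PEA EC100. Repeats: no replicates (n 1).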
OX1R antag-1: blocks the human orexin 1 receptor; inhibition, % at 5 µM; CHO/OX1R cells, Fluo-8 calcium fluorescence, orexin A; 0.43% of 330,000 active; O43613;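 active = inhibition above its plate's threshold, mean inhibition of all tested compounds on the plate plus 3 SD, cut at about 37% in these data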
Target sequence (O43613 whole entry, looked up): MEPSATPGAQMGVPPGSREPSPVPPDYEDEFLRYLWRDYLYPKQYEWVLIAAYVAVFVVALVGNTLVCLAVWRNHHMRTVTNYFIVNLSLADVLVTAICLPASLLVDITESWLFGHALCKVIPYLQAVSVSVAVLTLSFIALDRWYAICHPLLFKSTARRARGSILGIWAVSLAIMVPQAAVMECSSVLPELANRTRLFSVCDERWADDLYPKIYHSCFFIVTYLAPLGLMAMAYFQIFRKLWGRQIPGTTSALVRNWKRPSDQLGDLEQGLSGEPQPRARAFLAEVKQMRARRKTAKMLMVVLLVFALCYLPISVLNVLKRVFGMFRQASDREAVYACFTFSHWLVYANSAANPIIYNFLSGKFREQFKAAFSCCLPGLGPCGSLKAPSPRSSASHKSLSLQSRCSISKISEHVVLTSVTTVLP
CHO parental Ca: counter-screen: ATP calcium response change in parental CHO cells. parental CHO-K1, ATP-induced calcium, Fluo-8 fluorescence. inhibition, % at 5.6 µM. 0.63% of 330,000 active;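 active = inhibition above that plate's mean sample inhibition plus 3 SD, cut at about 26% in these data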
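Measured by: calcium-sensitive Fluo-8 fluorescence / Test system: CHO parental line / Controls: ATP-challenged DMSO wells low, unchallenged DMSO wells high / Measure: % inhibition / Compound: single nominal dose of 5.6 µM per compound / Replicates: single well per compound, no replicates / Reagent: ATP as calcium-mobilizing challenge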
OX1R antag-2: OX1R (human) antagonism | inhibition, % at 6.6 µM | OX1R-expressing cells, FRET antagonist read-out | 1.8% of 330,000 active; in the data active = inhibition mostly above about 38%, no sharp cut-off; inactive = mostly below about 40%
TAAR1 nonsel count: nonselective antagonism, TAAR1 counter-screen. shares compounds with TAAR1 antagonist. counterscreen cell line, calcium fluorescence, antagonist mode. inhibition, % at 3 µM. 77% of 2,400 active. AID 651780; in the data active = inhibition above about 22%;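 note: CHO-Ga16 host cells stimulated with ATP at an EC80 level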
TAAR1 antag conf: confirmation of human TAAR1 antagonists. shares compounds with TAAR1 antagonist. AID 651785. TAAR1-expressing cells, fluorescence antagonist read-out. 40% of 2,400 active. inhibition, % at 3 µM; in the data active = inhibition above about 49%;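 note: CHO-Ga16 host cells challenged with agonist PEA near its EC80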
Ga16 nonsel ag: counter-screen for TAAR1 antagonists: nonselective Ga16 agonists; shares compounds with TAAR1 antagonist; Ga16-expressing cells, calcium fluorescence, agonist counterscreen; activation, % at 3 µM; 18% of 2,400 active; AID 651953; in the data active = activation above about 12%
TAAR1 ag counter: TAAR1 agonism, antagonist counter-screen | activation, % at 3 µM | hTAAR1 cell line, fluorescence activation, agonist mode | 2% of 2,400 active | shares compounds with TAAR1 antagonist; in the data active = activation above about 37%;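 note: CHO cells stably expressing TAAR1 with calcium dye readout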
Each line names hits and unclear results; the compound was inactive in the other large screens (follow-up assays come after a bar, where shown).

OCC(CCc1c[nH]c2ccccc12)c1c[nH]c2ccccc12 (stereo not given)	TAAR1 antagonist 53 (no result: OX1R antag-1, CHO parental Ca, OX1R antag-2) | TAAR1 nonsel count 24 | TAAR1 antag conf inactive | Ga16 nonsel ag inactive | TAAR1 ag counter inactive
COc1ccc2nc(C)cc(SCC(=O)NNC(=O)COc3cccc4ccccc34)c2c1	TAAR1 antagonist 71.1, OX1R antag-2 71.0 | TAAR1 nonsel count 45.7 | TAAR1 antag conf 56.0 | Ga16 nonsel ag inactive | TAAR1 ag counter inactive
CCn1c2ccccc2c2cc(NC(C)=O)ccc21	none
COC(=O)[C@@H](Cc1ccc(O)cc1)NC(=O)[C@H]1O[C@@H](n2cnc3c(=O)[nH]c(N)nc32)[C@H](O)[C@@H]1O	none (no result: OX1R antag-1, CHO parental Ca, OX1R antag-2)
O=C(NCC1CCCCC1)c1ccc(F)c(S(=O)(=O)N2CCOCC2)c1	none
CCOc1ccc(NC(=O)CN(C)C(=O)C2CC(=O)N(CCc3ccc(OC)c(OC)c3)C2)cc1OCC (stereo not given)	TAAR1 antagonist 99.6 (no result: OX1R antag-1, CHO parental Ca, OX1R antag-2) | TAAR1 nonsel count inactive | TAAR1 antag conf inactive | Ga16 nonsel ag inactive | TAAR1 ag counter inactive
Cc1ccc(-n2c(-c3cnccn3)n[nH]c2=S)c(Br)c1	TAAR1 antagonist 104.3 | TAAR1 nonsel count inactive | TAAR1 antag conf inactive | Ga16 nonsel ag inactive | TAAR1 ag counter inactive
COC(=O)N[C@H]1CC=C[C@@H]1Cc1cccc(Oc2ccccc2)c1	none (no result: OX1R antag-1, CHO parental Ca, OX1R antag-2)
CCCCNc1c(-c2ccc(OC)c(Sc3ccc(OC)cc3)c2)nc2cnccn12	TAAR1 antagonist 74.7 | TAAR1 nonsel count 23.1 | TAAR1 antag conf 57.0 | Ga16 nonsel ag inactive | TAAR1 ag counter inactive
Cc1c(C(=O)NN)nn(-c2ccc(Cl)cc2)c(=O)c1C#N	none
CC1=NN(c2ccccc2)C(=O)/C1=C\c1c(C)[nH]n(-c2ccccc2)c1=O	none
Cc1ccc(S(=O)(=O)Nc2ccc(N3CCCCC3)cc2)cc1	none
CCCc1cc(=O)oc2c3c(cc(OCC(=O)N[C@@H](C)C(=O)O)c12)OC(C)(C)CC3	none
C/C(=N\NC(=O)c1nnn(-c2nonc2N)c1CN(C)c1ccccc1)c1ccccn1	none (no result: TAAR1 antagonist, TAAR1 agonist)
COc1ccc(-c2cc(C(=O)N3CCN(c4ccccc4)CC3)c3ccccc3n2)cc1	none
Cc1ccccc1-c1cc(C(=O)NCc2cccc(Br)c2)n(CC2CC(c3cccnc3)=NO2)n1 (stereo not given)	TAAR1 antagonist 69 | TAAR1 nonsel count 26 | TAAR1 antag conf inactive | Ga16 nonsel ag inactive | TAAR1 ag counter inactive
CC(C)(C)OC(=O)N1CCN(C(=O)c2[nH]cnc2C(=O)N[C@@H](Cc2ccccc2)C(=O)OCc2ccccc2)CC1	TAAR1 antagonist 68.9 | TAAR1 nonsel count 22.7 | TAAR1 antag conf inactive | Ga16 nonsel ag inactive | TAAR1 ag counter inactive
CC(=O)/C=C/c1ccccc1O	none
Cc1ccc[n+](-c2nc([O-])sc2/C=N/Nc2ccc([N+](=O)[O-])cc2)c1	none
Cc1cccc(COCC(CC(C)C)N2CCN(C(=O)c3ccc(C(C)(C)C)cc3)CCC2=O)c1 (stereo not given)	TAAR1 antagonist 70.7 | TAAR1 nonsel count 32.3 | TAAR1 antag conf 57.5 | Ga16 nonsel ag inactive | TAAR1 ag counter inactive
COC(=O)c1sccc1NC(=O)c1ccc(Cl)s1	none (no result: TAAR1 antagonist, TAAR1 agonist)
CC(C)(C)NC(=O)COC(=O)c1ccccc1OCC(=O)Nc1ccc(Br)cc1	TAAR1 antagonist 51.0 | TAAR1 nonsel count 23.8 | TAAR1 antag conf inactive | Ga16 nonsel ag inactive | TAAR1 ag counter inactive
COc1cc(/C=N/Nc2nc(Nc3ccccc3)nc(-n3nc(C)cc3C)n2)cc(OC)c1OC	TAAR1 antagonist 64.5 | TAAR1 nonsel count 24.1 | TAAR1 antag conf inactive | Ga16 nonsel ag inactive | TAAR1 ag counter inactive
CC(NC(=O)C1CCC(CNS(=O)(=O)c2ccccc2)CC1)c1ccccc1 (stereo not given)	none
COc1cccc(C(CC2=CCCCC2)NC(=O)C(F)(F)F)c1 (stereo not given)	none (no result: OX1R antag-1, CHO parental Ca, OX1R antag-2)
COc1ccc(-c2cc(C(=O)N(C)Cc3cccc(OC)c3OC)c3ccccc3n2)cc1OC	TAAR1 antagonist 61.8 | TAAR1 nonsel count 27.6 | TAAR1 antag conf inactive | Ga16 nonsel ag inactive | TAAR1 ag counter inactive
COc1ccc(CN(C)C(=O)c2cc(-c3ccc(OC)c(OC)c3)nc3ccccc23)c(OC)c1	TAAR1 antagonist 79.8 (no result: OX1R antag-1, CHO parental Ca, OX1R antag-2) | TAAR1 nonsel count 25.7 | TAAR1 antag conf 48.7 | Ga16 nonsel ag inactive | TAAR1 ag counter inactive
CC(C(=O)O)c1ccc(-c2ccccc2)c(F)c1 (stereo not given)	none
CC(=O)n1c(-c2ccccc2)c(CO)c2ccccc21	none
Cc1ccc(Cc2cnc(NC(=O)c3ccco3)s2)cc1	none
CCCc1cc(=O)oc2cc(OCC(=O)NCCc3c[nH]c4ccc(OC)cc34)ccc12	TAAR1 antagonist 60 | TAAR1 nonsel count 30 | TAAR1 antag conf inactive | Ga16 nonsel ag inactive | TAAR1 ag counter inactive
COc1cc(-c2nc(C(=O)NCC3CCCO3)cc3c2[nH]c2ccccc23)cc(OC)c1OC (stereo not given)	TAAR1 antagonist 61.4 | TAAR1 nonsel count 28.3 | TAAR1 antag conf inactive | Ga16 nonsel ag inactive | TAAR1 ag counter inactive
COc1ccc(OC)c(-c2cc(C(=O)N3CCN(c4ncccn4)CC3)c3ccccc3n2)c1	TAAR1 antagonist 78.4 | TAAR1 nonsel count 27.6 | TAAR1 antag conf inactive | Ga16 nonsel ag inactive | TAAR1 ag counter inactive
CCC(C)[C@H](NC(=O)[C@@H]1CSC2c3ccccc3C(=O)N21)C(=O)N1CCCCC1 (stereo not given in full)	none
CNc1cccc(-c2ccccc2CO)n1	none (no result: OX1R antag-1, CHO parental Ca, OX1R antag-2)
CN(C)CCNC(=O)c1ccc(CS(=O)(=O)c2c(Cl)cccc2Cl)o1	none
CC(C)(C)OC(=O)NCCCC[C@H](NC(=O)c1nc[nH]c1C(=O)NCC(=O)OCc1ccccc1)C(=O)OC(C)(C)C	TAAR1 antagonist 54.9 | TAAR1 nonsel count 23.3 | TAAR1 antag conf inactive | Ga16 nonsel ag inactive | TAAR1 ag counter inactive
Cc1ccccc1N=Nc1ccc(O)c2ncccc12	none
CN(C)S(=O)(=O)c1cccc(NC(=O)COc2ccccc2C(=O)Nc2ccccc2)c1	TAAR1 antagonist 72.3 (no result: OX1R antag-1, CHO parental Ca, OX1R antag-2) | TAAR1 nonsel count 52.8 | TAAR1 antag conf 65.1 | Ga16 nonsel ag 14.0 | TAAR1 ag counter inactive
Cc1cccc(COC[C@H](CC(C)C)N2CCN(C(=O)c3ccc(C(C)(C)C)cc3)CCC2=O)c1	TAAR1 antagonist 63.0 (no result: OX1R antag-1, CHO parental Ca, OX1R antag-2) | TAAR1 nonsel count 29.8 | TAAR1 antag conf 51.9 | Ga16 nonsel ag inactive | TAAR1 ag counter inactive
O=C(COc1cccc2cccnc12)N/N=C/c1cccn1-c1ccc(F)cc1	TAAR1 antagonist 53 | TAAR1 nonsel count 25 | TAAR1 antag conf inactive | Ga16 nonsel ag inactive | TAAR1 ag counter inactive
